pIC50: −log10 of the molar value. Values joined by “and” are separate entries in the source; they are usually repeats but may differ in a detail not shown here. Equal values may be shown once.
What was measured:
Sus scrofa [1] = species: Sus scrofa; assay: Inhibition of H+/K+ ATPase in pig stomach at 100 uM; assay type: tissue-based
Method in brief: (§1)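 Enzyme from hog fundic mucosa: vesicles were isolated by differential and sucrose/Ficoll gradient centrifugation, lyophilized, resuspended in water, kept at -80° and used within 2–3 weeks. The 1 ml assay held 10 µg vesicle protein, 3 mM MgSO₄, 3 mM ATP and 40 mM Tris/HCl pH 7.4, ±15 mM KCl. Inorganic phosphate was the read-out, and H⁺,K⁺-ATPase activity was taken as the K⁺-dependent difference.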

Sus scrofa [2] = species: Sus scrofa; assay: Inhibition of H+/K+ ATPase in pig stomach at 10 uM; assay type: tissue-based; method in brief: as §1
Sus scrofa [3] = species: Sus scrofa; assay: Inhibition of H+/K+ ATPase in pig stomach at 1 uM; assay type: tissue-based; method in brief: as §1
[4] = Inhibition of H+/K+ ATPase in pig stomach; assay type: tissue-based, Sus scrofa; method in brief: as §1

inhibition (Sus scrofa [1]) | inhibition (Sus scrofa [2]) | inhibition (Sus scrofa [3]) | pIC50 [4] | Compound
62% and 64% | 21% and 14% | 7% and -0% | – | C[C@]12CC[C@]3(C1)[C@H](CC2=O)C[C@@H](OC(=O)c1ccccc1)[C@H]1[C@](C)(C(=O)O)CCC[C@@]13C
30% | 3% | -4% | – | C[C@]12CC[C@]3(C1)[C@H](C[C@H]2O)C[C@@H](OC(=O)c1ccccc1)[C@H]1[C@](C)(C(=O)O)CCC[C@@]13C
80% | 26% | 11% | – | C[C@]12CC[C@]3(C1)[C@H](C/C2=N\O)C[C@@H](OC(=O)c1ccccc1)[C@H]1[C@](C)(C(=O)O)CCC[C@@]13C
24% | – | – | – | C[C@]12CC[C@]3(C1)[C@@H](C[C@@H](O)[C@H]1[C@](C)(CO)CCC[C@@]13C)C[C@@H]2O
62% | 33% | -2% | – | CC(=O)OC[C@]1(C)CCC[C@@]2(C)[C@H]1[C@H](O)C[C@H]1C[C@@H](OC(C)=O)[C@@]3(C)CC[C@]12C3
61% | 58% | 35% | 5.52 | COC(=O)[C@]1(C)CCC[C@@]2(C)[C@H]1[C@H](OC(=O)c1ccccc1)C[C@H]1C[C@@H](OC(C)=O)[C@@]3(C)CC[C@]12C3
33% | 7% | 1% | – | CC(=O)O[C@@H]1C[C@H]2CC(=O)[C@@]3(C)CC[C@@]2(C3)[C@@]2(C)CCC[C@@](C)(C(=O)O)[C@H]12
62% | 61% | 49% | – | COC(=O)[C@]1(C)CCC[C@@]2(C)[C@H]1[C@H](OC(=O)c1ccccc1)C[C@H]1C[C@H](OC(C)=O)[C@@]3(C)CC[C@]12C3
7% | -3% | – | – | C[C@]12CC[C@]3(C1)[C@@H](C[C@@H](O)[C@H]1[C@](C)(CO)CCC[C@@]13C)C[C@H]2O
75% | 67% | 24% | – | COC(=O)[C@]1(C)CCC[C@@]2(C)[C@H]1[C@H](OC(=O)c1ccccc1)C[C@H]1C/C(=N\O)[C@@]3(C)CC[C@]12C3
68% | 64% | 10% | – | COC(=O)[C@]1(C)CCC[C@@]2(C)[C@H]1[C@H](OC(=O)c1ccccc1)C[C@H]1C[C@H](O)[C@@]3(C)CC[C@]12C3
22% | 5% | -2% | – | COC(=O)[C@]1(C)CCC[C@@]2(C)[C@H]1[C@H](O)C[C@H]1C[C@H](O)[C@@]3(C)CC[C@]12C3
57% | 18% | 13% | – | CC(=O)OC[C@]1(C)CCC[C@@]2(C)[C@H]1[C@H](OC(C)=O)C[C@H]1C[C@H](OC(C)=O)[C@@]3(C)CC[C@]12C3
98% | 38% | 7% | – | CC(=O)O[C@@H]1C[C@@H]2C[C@@H](OC(=O)c3ccccc3)[C@H]3[C@](C)(C(=O)O)CCC[C@]3(C)[C@]23CC[C@@]1(C)C3
72% | 12% | 1% | – | C[C@]12CC[C@]3(C1)[C@@H](C[C@@H](OC(=O)c1ccccc1)[C@H]1[C@](C)(C(=O)O)CCC[C@@]13C)C[C@@H]2O
64% | 59% | 12% | – | COC(=O)[C@]1(C)CCC[C@@]2(C)[C@H]1[C@H](OC(=O)c1ccccc1)C[C@H]1C[C@@H](O)[C@@]3(C)CC[C@]12C3
45% | 21% | -1% | – | C[C@@]12CC[C@]3(C1)[C@H](CC2=O)C[C@@H](OC(=O)c1ccccc1)[C@H]1[C@](C)(CO)CCC[C@@]13C
79% | 40% | 5% | – | CC(=O)OC[C@]1(C)CCC[C@@]2(C)[C@H]1[C@H](O)C[C@H]1C[C@H](OC(C)=O)[C@@]3(C)CC[C@]12C3
81% | 74% | 36% | 5.52 | COC(=O)[C@]1(C)CCC[C@@]2(C)[C@H]1[C@H](OC(=O)c1ccccc1)C[C@H]1CC(=O)[C@@]3(C)CC[C@]12C3
52% | 4% | -5% | – | COC(=O)[C@]1(C)CCC[C@@]2(C)[C@H]1[C@H](O)C[C@H]1CC(=O)[C@@]3(C)CC[C@]12C3
72% | 71% | 40% | – | CC(=O)OC[C@]1(C)CCC[C@@]2(C)[C@H]1[C@H](OC(=O)c1ccccc1)C[C@H]1CC(=O)[C@@]3(C)CC[C@]12C3
24% | – | – | – | C[C@]12CC[C@]3(C1)[C@H](CC2=O)C[C@@H](OC(=O)c1ccccc1)[C@H]1[C@@](CO)(C(=O)O)CCC[C@@]13C
8% | – | – | – | C[C@]12CC[C@]3(C1)[C@@H](C[C@@H](O)[C@H]1[C@](C)(C(=O)O)CCC[C@@]13C)C[C@@H]2O
12% | 1% | -1% | – | C[C@]12CC[C@]3(C1)[C@@H](CC(=O)[C@H]1[C@](C)(C(=O)O)CCC[C@@]13C)CC2=O
94% | 21% | 3% | – | CC(=O)O[C@H]1C[C@@H]2C[C@@H](OC(=O)c3ccccc3)[C@H]3[C@](C)(C(=O)O)CCC[C@]3(C)[C@]23CC[C@@]1(C)C3
21% | 13% | 2% | – | CC(=O)O[C@H]1C[C@@H]2C[C@@H](O)[C@H]3[C@](C)(C(=O)O)CCC[C@]3(C)[C@]23CC[C@@]1(C)C3

— ChEMBL document CHEMBL1158957, “Scopadulciol, an inhibitor of gastric H+, K(+)-ATPase from Scoparia dulcis, and its structure-activity relationships” (J Nat Prod, 1991)
